Results published in EPA's CvTdb concentration-time database.

Assays:
[1] = system: human; test: amount in urine after dosing (umol)
Outline: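 A PubMed search, classifier screening and manual review identified published in vivo toxicokinetic studies, which together with two structured collections supplied concentration-versus-time and amount-versus-time points. Points were mostly digitised from plot screenshots with WebPlotDigitizer, otherwise copied from tables. Dose, route, subject details and medium were hand-curated from each paper, and sampling and analytical methods are those of the sources, often unreported.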

[2] = system: Rat; test: concentration in plasma after dosing; conditions: 0.25 h; dosed: Gemfibrozil; 50 mg/kg; oral; Male; Sprague-Dawley
[3] = system: Rat; test: concentration in liver after dosing; conditions: 864 h; dosed: Perfluorooctane Sulfonate; 2 mg/kg; oral; Female; Harlan Sprague Dawley
[4] = system: Rat; test: concentration in liver after dosing; conditions: 6 h; dosed: Perfluorooctane Sulfonate; 20 mg/kg; oral; Male; Harlan Sprague Dawley

CC(C)(O)C(=O)O [2-hydroxyisobutyrate]
[1], dosed: methyl tert-butyl ether, oral
Conditions | amount in urine
0 h, 5 mg | 0.0411
6.05 h, 15 mg | 3.18
6.268 h, 5 mg | 1.19
12.12 h, 5 mg | 2.99
12.19 h, 15 mg | 8.45
18.04 h, 15 mg | 10.7
18.39 h, 5 mg | 3.79
24.12 h, 15 mg | 9.14
24.44 h, 5 mg | 3.07
29.96 h, 15 mg | 11.8
30.29 h, 5 mg | 3.64
36.26 h, 15 mg | 9.95
36.46 h, 5 mg | 2.37
42.05 h, 15 mg | 4.96
42.31 h, 5 mg | 1.27
48.24 h, 15 mg | 2.63
48.47 h, 5 mg | 0.849
54.1 h, 15 mg | 3.08
54.53 h, 5 mg | 0.89
59.87 h, 15 mg | 1.63
60.27 h, 5 mg | 0.438
66.05 h, 15 mg | 0.953
66.44 h, 5 mg | 0.123
71.92 h, 15 mg | 0.593
72.6 h, 5 mg | 0.0411
77.99 h, 15 mg | 0.596
83.85 h, 15 mg | 0.357
90.03 h, 15 mg | 0.279
95.89 h, 15 mg | 0.322

[1], inhalation, duration: 4 hr
Conditions | amount in urine
0 h, dosed: methyl tert-butyl ether, 4.5 ppm | 10.8
0.116 h, dosed: methyl tert-butyl ether, 38.7 ppm | 17.8
0.1579 h, dosed: ethyl tert-butyl ether, 40.6 ppm | 13.3
0.2123 h, dosed: ethyl tert-butyl ether, 4.5 ppm | 11.1
6 h, dosed: ethyl tert-butyl ether, 40.6 ppm | 41
6.115 h, dosed: ethyl tert-butyl ether, 4.5 ppm | 19.1
6.219 h, dosed: methyl tert-butyl ether, 38.7 ppm | 71.9
6.261 h, dosed: methyl tert-butyl ether, 4.5 ppm | 20.2
12 h, dosed: ethyl tert-butyl ether, 40.6 ppm | 65.3
12 h, dosed: methyl tert-butyl ether, 4.5 ppm | 26.8
12.13 h, dosed: methyl tert-butyl ether, 38.7 ppm | 147
12.31 h, dosed: ethyl tert-butyl ether, 4.5 ppm | 23.3
18 h, dosed: ethyl tert-butyl ether, 40.6 ppm | 61.2
18.26 h, dosed: methyl tert-butyl ether, 4.5 ppm | 21.8
18.32 h, dosed: ethyl tert-butyl ether, 4.5 ppm | 21.5
18.4 h, dosed: methyl tert-butyl ether, 38.7 ppm | 149
24 h, dosed: ethyl tert-butyl ether, 40.6 ppm | 50.2
24 h, dosed: methyl tert-butyl ether, 4.5 ppm | 24.3
24.14 h, dosed: methyl tert-butyl ether, 38.7 ppm | 134
24.23 h, dosed: ethyl tert-butyl ether, 4.5 ppm | 20.8
30 h, dosed: ethyl tert-butyl ether, 40.6 ppm | 70.5
30.26 h, dosed: methyl tert-butyl ether, 4.5 ppm | 27.8
30.41 h, dosed: ethyl tert-butyl ether, 4.5 ppm | 22.2
30.42 h, dosed: methyl tert-butyl ether, 38.7 ppm | 132
36.1 h, dosed: methyl tert-butyl ether, 4.5 ppm | 18.2
36.14 h, dosed: methyl tert-butyl ether, 38.7 ppm | 85.6
36.21 h, dosed: ethyl tert-butyl ether, 40.6 ppm | 51
36.28 h, dosed: ethyl tert-butyl ether, 4.5 ppm | 14.6
42.16 h, dosed: ethyl tert-butyl ether, 40.6 ppm | 41.8
42.16 h, dosed: methyl tert-butyl ether, 4.5 ppm | 14.4
42.29 h, dosed: methyl tert-butyl ether, 38.7 ppm | 63
42.3 h, dosed: ethyl tert-butyl ether, 4.5 ppm | 13.6
48.13 h, dosed: methyl tert-butyl ether, 38.7 ppm | 41.8
48.16 h, dosed: ethyl tert-butyl ether, 40.6 ppm | 34.3
48.47 h, dosed: ethyl tert-butyl ether, 4.5 ppm | 14.4
54.21 h, dosed: ethyl tert-butyl ether, 40.6 ppm | 30.1
54.31 h, dosed: methyl tert-butyl ether, 38.7 ppm | 48.6
60.15 h, dosed: methyl tert-butyl ether, 38.7 ppm | 33.6
60.16 h, dosed: ethyl tert-butyl ether, 40.6 ppm | 37.6
66.16 h, dosed: ethyl tert-butyl ether, 40.6 ppm | 20.9
66.32 h, dosed: methyl tert-butyl ether, 38.7 ppm | 24
72.06 h, dosed: methyl tert-butyl ether, 38.7 ppm | 17.8
72.16 h, dosed: ethyl tert-butyl ether, 40.6 ppm | 17.5

CC(O)C(C)(C)O (stereo not given) [2-methyl-2,3-butanediol]
[1], dosed: tert-amyl methyl ether, inhalation, duration: 4 hr
Conditions | amount in urine
0.2902 h, 38.4 ppm | 3.72
6.051 h, 3.8 ppm | 2.15
6.373 h, 38.4 ppm | 16.5
12.12 h, 3.8 ppm | 3.45
12.25 h, 38.4 ppm | 30.5
18.08 h, 3.8 ppm | 2.56
18.3 h, 38.4 ppm | 29.8
24.08 h, 3.8 ppm | 3.27
24.35 h, 38.4 ppm | 31.2
30.04 h, 3.8 ppm | 2.77
30.25 h, 38.4 ppm | 25.2
36.13 h, 3.8 ppm | 2.42
36.31 h, 38.4 ppm | 28.1
42.02 h, 3.8 ppm | 1.67
42.34 h, 38.4 ppm | 17
47.89 h, 3.8 ppm | 2.12
48.2 h, 38.4 ppm | 23.9
54.05 h, 3.8 ppm | 1.93
54.23 h, 38.4 ppm | 14.1
59.94 h, 3.8 ppm | 1.6
60.36 h, 38.4 ppm | 18.1
66.02 h, 3.8 ppm | 1.63
66.19 h, 38.4 ppm | 12.1
71.9 h, 3.8 ppm | 1.44
72.24 h, 38.4 ppm | 11.2
225 s, 3.8 ppm | 0.476

[1], dosed: tert-amyl methyl ether, oral
Conditions | amount in urine
0.2379 h, 5 mg | 0.118
6.002 h, 15 mg | 1.07
6.23 h, 5 mg | 0.379
11.79 h, 15 mg | 1.97
12.07 h, 5 mg | 0.593
17.9 h, 15 mg | 2.14
18.15 h, 5 mg | 0.435
24 h, 15 mg | 2.43
24.24 h, 5 mg | 0.394
29.83 h, 15 mg | 2.27
30.07 h, 5 mg | 0.532
35.87 h, 15 mg | 2.31
36.08 h, 5 mg | 0.4
41.73 h, 15 mg | 1.29
42.17 h, 5 mg | 0.374
47.83 h, 15 mg | 1.66
48.27 h, 5 mg | 0.367
53.95 h, 15 mg | 1.48
54.08 h, 5 mg | 0.38
59.71 h, 15 mg | 1.02
60.18 h, 5 mg | 0.324
65.84 h, 15 mg | 0.758
66.2 h, 5 mg | 0.264
71.94 h, 15 mg | 1.05
72 h, 5 mg | 0.243
77.76 h, 15 mg | 1.07
78.1 h, 5 mg | 0.243
83.97 h, 15 mg | 0.611
84.2 h, 5 mg | 0.244
89.71 h, 15 mg | 0.61
90 h, 5 mg | 0.214
95.84 h, 15 mg | 0.463
96.03 h, 5 mg | 0.188
235 s, 15 mg | 0.223

Cc1ccc(C)c(OCCCC(C)(C)C(=O)O)c1 [Gemfibrozil]
Conditions | concentration in plasma [ng/mL]
[2] | 14400

O=S(=O)([O-])C(F)(F)C(F)(F)C(F)(F)C(F)(F)C(F)(F)C(F)(F)C(F)(F)C(F)(F)F [Perfluorooctane Sulfonate]
Conditions | concentration in liver [ng/g]
[3] | 11100
[4] | 204000
